In ChEMBL document CHEMBL2331340, “Novel antitumor indolizino[6,7-b]indoles with multiple modes of action: DNA cross-linking and topoisomerase I and II inhibition” (J Med Chem, 2013):
The source made the active and inactive calls. No cut-off for these calls is given here.

Key:
Mus musculus [1] = assay: Toxicity in nude mouse xenografted with human HT-29 cells assessed as body weight loss at 25 mg/kg, iv qd administered 4 days measured for 20 days; assay type: organism-based; design: dose 25 mg/kg, route intravenous; conditions: in vivo, 480 h
[2] = Cytotoxicity against human MES-SA cells after 72 hrs by Presto Blue assay; assay type: functional, cell-based
Outline: (§1)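 MES-SA and doxorubicin-resistant MES-SA/dx5 cells exposed for 72 h, then PrestoBlue added for 3 h at 37 °C, absorbance read at 570 and 600 nm. IC50 by median-effect analysis of six or seven concentrations; mean ± STDEV of three to six independent experiments.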

KB = assay: Cytotoxicity against human KB cells after 72 hrs by Alamar blue assay
A549 = assay: Cytotoxicity against human A549 cells after 72 hrs by Alamar blue assay; assay type: functional, cell-based; conditions: A549, 72 h
Outline: (§2)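 Cells exposed to compound for 72 h, then Alamar blue added with a further 10−12 h at 37 °C and a spectrophotometric read. IC50 from six or seven concentrations by median-effect analysis; mean ± STDEV, n = 3. CL141T is a line derived from a patient lung tumor passaged as a SCID mouse xenograft.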

NCI-H460 [3] = assay: Induction of apoptosis in human H460 cells assessed as increase in cleaved caspase 3 expression at IC50 after 24 to 72 hrs by Western blotting analysis; assay type: functional, cell-based
Outline: (§3)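 H460 cells treated at IC50 for 24 and 72 h. Lysate proteins separated by SDS-PAGE and blotted to nitrocellulose, blocked in 5% milk/PBST. Primary antibodies to caspase-3, caspase-7, PARP (full-length and cleaved) and β-actin applied for 1 h at room temperature or overnight at 4 °C; HRP secondary with ECL detection.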

[4] = Cytotoxicity against human MES-SA/Dx5 cells after 72 hrs by Presto Blue assay; assay type: functional, cell-based; conditions: MES-SA/Dx5, 72 h; outline: as §1
[5] = Cell cycle arrest in human CL141T cells assessed as accumulation at G2/M phase at 0.5 x IC50 to 1 x IC50 after 48 to 72 hrs by propidium iodide staining-based FACS flow cytometric analysis; assay type: functional
Outline: (§4)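 CL141T cells treated at 0.5-, 1- and 2-fold IC50 for 24, 48 and 72 h. Cells fixed in ice-cold 70% EtOH, then stained with 4 μg/mL propidium iodide in PBS with 1% Triton X-100 and 0.1 mg/mL RNase A. Phase distribution from flow cytometry DNA histograms; sub-G1 fraction scored as well.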

[6] = target: DNA topoisomerase 2-alpha (Homo sapiens) (UniProt P11388); assay: Inhibition of DNA topoisomerase 2 (unknown origin)-mediated relaxation of supercoiled pHOT DNA after 30 to 45 mins by agarose gel electrophoresis
Chain of DNA topoisomerase 2-alpha (Homo sapiens) (P11388 whole entry): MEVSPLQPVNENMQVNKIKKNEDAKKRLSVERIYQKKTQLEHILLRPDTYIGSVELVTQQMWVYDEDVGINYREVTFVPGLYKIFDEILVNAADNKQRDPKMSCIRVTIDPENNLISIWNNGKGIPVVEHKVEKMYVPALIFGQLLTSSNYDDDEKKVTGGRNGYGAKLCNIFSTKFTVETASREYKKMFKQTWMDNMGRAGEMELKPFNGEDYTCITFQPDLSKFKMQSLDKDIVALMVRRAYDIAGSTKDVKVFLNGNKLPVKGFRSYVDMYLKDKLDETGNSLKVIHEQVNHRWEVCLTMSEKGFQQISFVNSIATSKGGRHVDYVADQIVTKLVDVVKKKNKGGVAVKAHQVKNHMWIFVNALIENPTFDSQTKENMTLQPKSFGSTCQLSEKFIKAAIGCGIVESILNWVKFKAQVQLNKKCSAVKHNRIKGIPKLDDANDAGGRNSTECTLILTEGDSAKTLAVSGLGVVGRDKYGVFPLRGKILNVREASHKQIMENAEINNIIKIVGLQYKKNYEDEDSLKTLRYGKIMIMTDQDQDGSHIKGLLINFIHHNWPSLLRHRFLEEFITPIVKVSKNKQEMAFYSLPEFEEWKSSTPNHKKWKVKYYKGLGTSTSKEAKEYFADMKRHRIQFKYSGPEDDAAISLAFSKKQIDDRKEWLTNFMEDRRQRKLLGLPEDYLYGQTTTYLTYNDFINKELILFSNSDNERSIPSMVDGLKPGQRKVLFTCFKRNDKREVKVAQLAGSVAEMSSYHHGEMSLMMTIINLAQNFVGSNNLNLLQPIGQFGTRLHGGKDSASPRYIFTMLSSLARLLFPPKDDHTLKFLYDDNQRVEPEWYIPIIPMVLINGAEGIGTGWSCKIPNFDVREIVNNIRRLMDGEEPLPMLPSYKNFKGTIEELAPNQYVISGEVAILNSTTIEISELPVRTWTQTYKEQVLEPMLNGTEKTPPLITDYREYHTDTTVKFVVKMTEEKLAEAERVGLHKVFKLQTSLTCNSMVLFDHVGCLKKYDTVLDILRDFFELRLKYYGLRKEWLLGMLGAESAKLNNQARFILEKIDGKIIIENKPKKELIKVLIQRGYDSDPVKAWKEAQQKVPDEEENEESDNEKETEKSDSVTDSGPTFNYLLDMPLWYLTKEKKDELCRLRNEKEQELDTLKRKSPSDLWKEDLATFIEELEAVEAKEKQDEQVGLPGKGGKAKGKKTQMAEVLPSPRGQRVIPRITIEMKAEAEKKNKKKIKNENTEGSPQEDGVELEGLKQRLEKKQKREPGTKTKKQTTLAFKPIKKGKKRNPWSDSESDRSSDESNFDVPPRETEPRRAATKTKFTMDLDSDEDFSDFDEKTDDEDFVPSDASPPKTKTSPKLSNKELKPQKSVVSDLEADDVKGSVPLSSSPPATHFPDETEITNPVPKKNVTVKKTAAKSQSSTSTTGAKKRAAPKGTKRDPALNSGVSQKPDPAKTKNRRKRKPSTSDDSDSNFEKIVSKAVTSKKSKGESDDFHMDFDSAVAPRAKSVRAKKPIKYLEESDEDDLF
Outline: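 Supercoiled pHOT DNA (125 ng) with compound in buffer stated as 0.5 M Tris-HCl pH 8.0, 1.5 M NaCl, 100 mM MgCl2, 5 mM DTT, 300 μg/mL BSA, 20 mM ATP, at 37 °C. Methods state 6 units topo II, figure legend 5 units; 30−45 min, SDS stop. Products run on 1% agarose and stained with ethidium bromide.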

[7] = Cell cycle arrest in human CL141T cells assessed as accumulation at G2/M phase at 2 x IC50 after 24 hrs by propidium iodide staining-based FACS flow cytometric analysis; assay type: functional; outline: as §4
[8] = Cytotoxicity against human OECM1 cells after 72 hrs by Alamar blue assay; assay type: functional, cell-based; conditions: OECM1, 72 h; outline: as §2
MES-SA = assay: Resistance factor, ratio of IC50 for human MES-SA/Dx5 cells to IC50 for human MES-SA cells; assay type: functional
NCI-H460 [9] = assay: Induction of apoptosis in human H460 cells assessed as increase in apoptotic cells at IC50 after 24 hrs by annexin V-FITC/propidium iodide staining-based FACS flow cytometric analysis (reference value: 4.1%); assay type: functional
CCRF-CEM = assay: Cytotoxicity against human CCRF-CEM cells after 72 hrs by XTT assay; assay type: functional, cell-based
Outline: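 CCRF-CEM T-ALL cells incubated with compound for 72 h. XTT with phenazine methosulfate then added for 6 h at 37 °C, absorbance read at 450 and 630 nm. IC50 from six or seven concentrations by median-effect analysis; mean ± STDEV, n = 3.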

MX1 = assay: Cytotoxicity against human MX1 cells after 72 hrs by SRB assay; assay type: functional, cell-based; conditions: MX1, 72 h
[10] = Cytotoxicity against human CL141T cells after 72 hrs by Alamar blue assay; assay type: functional, cell-based; outline: as §2
[11] = Cell cycle arrest in human CL141T cells assessed as accumulation at S phase at 0.5 x IC50 after 24 hrs by propidium iodide staining-based FACS flow cytometric analysis; assay type: functional; outline: as §4
Escherichia coli = assay: Induction of Escherichia coli pEGFP-N1 DNA interstrand cross-linking at 1 to 10 uM after 2 hrs by alkaline agarose gel shift assay
Outline: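 Plasmid pEGFP-N1 DNA (1500 ng) incubated with compound at 1, 5 and 10 μM in 3 mM NaCl/1 mM sodium phosphate pH 7.4/1 mM EDTA, 2 h at 37 °C. DNA then BamHI-linearized, EtOH-precipitated, denatured in 0.5 N NaOH/10 mM EDTA, run on 0.8% alkaline agarose at 4 °C (18 V, 22 h), stained with ethidium bromide.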

[12] = Cytotoxicity against human H460 cells after 72 hrs by Alamar blue assay; assay type: functional, cell-based; conditions: NCI-H460, 72 h; outline: as §2
Mus musculus [13] = assay: Toxicity in nude mouse xenografted with human A549 cells assessed as body weight loss at 25 mg/kg, iv qd administered 4 days measured for 20 days; assay type: organism-based; design: dose 25 mg/kg, route intravenous; conditions: in vivo, 480 h
HCT-116 = assay: Cytotoxicity against human HCT116 cells after 72 hrs by Alamar blue assay; assay type: functional, cell-based; conditions: HCT-116, 72 h; outline: as §2
[14] = Cell cycle arrest in human CL141T cells assessed as accumulation at G1 phase at 1 x IC50 to 2 x IC50 after 24 hrs by propidium iodide staining-based FACS flow cytometric analysis; assay type: functional; outline: as §4
[15] = Resistance factor, ratio of IC50 for human KB-VIN10 cells to IC50 for human KB cells; assay type: functional
[16] = Cell cycle arrest in human CL141T cells assessed as accumulation at S phase at 1 x IC50 to 2 x IC50 after 24 hrs by propidium iodide staining-based FACS flow cytometric analysis; assay type: functional; outline: as §4
HT-29 = assay: Antitumor activity against human HT-29 cells xenografted in nude mouse assessed as tumor growth inhibition at 25 mg/kg, iv qd administered 4 days measured on day 20; assay type: functional, organism-based; design: dose 25 mg/kg
[17] = Cytotoxicity against human HEL299 cells; assay type: cell-based; conditions: HEL 299
[18] = Half life in rat plasma at 1 to 10 ug/mL after 1 to 4 hrs by HPLC analysis; assay type: ADME, cell-free
Outline: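 Rat plasma spiked at 1 and 10 μg/mL and held 1, 2, 3 and 4 h at room temperature. Protein precipitated with acetonitrile containing 10 μg/mL propyl paraben internal standard, centrifuged, filtered. Analysed by reversed-phase C18 HPLC in acetonitrile/10 mM NaH2PO4 pH 4.5 (32:68). Stability given as mean relative error, at least three replicates per concentration.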

PC-3 = assay: Cytotoxicity against human PC3 cells after 72 hrs by Alamar blue assay; assay type: functional, cell-based; conditions: PC-3, 72 h; outline: as §2
NCI-H460 [19] = assay: Induction of apoptosis in human H460 cells assessed as increase in cleaved caspase 7 expression at IC50 after 24 to 72 hrs by Western blotting analysis; assay type: functional, cell-based; outline: as §3

- inhibition [6]: Dose-dependent effect
- Activity (Escherichia coli): Active
- half-life [18]: 12.4 h
SMILES: Cc1c(CO)c(CO)c2n1Cc1c(c3ccccc3n1C)C2
- Activity (Mus musculus [1]): Toxic
- IC50 [2]: 240 nM
- IC50 (KB): 2510 nM
- IC50 (A549): 1140 nM
- Activity (NCI-H460 [3]): Active
- IC50 [4]: 120 nM
- Activity [5]: Active
- Activity [7]: inactive
- IC50 [8]: 960 nM
- Ratio IC50 (MES-SA): 0.52
- Activity (NCI-H460 [9]): 15.09%
- IC50 (CCRF-CEM): 40 nM
- IC50 (MX1): 220 nM
- IC50 [10]: 510 nM
- Activity [11]: Active
- IC50 [12]: 380 nM
- Activity (Mus musculus [13]): Toxic
- IC50 (HCT-116): 1000 nM
- Activity [14]: Active
- Ratio IC50 [15]: 0.52
- Activity [16]: Active
- TGI (HT-29): Active
- IC50 [17]: 2790 nM
- IC50 (PC-3): 610 nM
- Activity (NCI-H460 [19]): Active
